Source: PubChem
This is a sample that favours compounds with a hit; in the whole collection about 3.3% have one here.
Xi reactivation: activators of X-chromosome reactivation in mouse fibroblasts. activation, % at 7.58 µM. XiGFP mouse fibroblasts, % GFP-positive cells imaging, 3 d; cells co-treated with 5-aza-dC sensitizer; scaled so ellipticine positive control = 100%. 360,000 compounds, 0.055% hits;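 active = mean normalized replicate activation at least 10% and every replicate at or above 10%; inconclusive = only one of the two criteria met; inactive = mean below 10% and not all replicates reach 10%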;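 also: 0% = median of on-plate neutral control wells and 100% = ellipticine 6 µM median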
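Material: SV40-immortalized XiGFP fibroblast cells, line 68-5-11 | Buffer or medium: DMEM containing 5-aza-dC | Dosing: One concentration, pinned | Times: 3 d treatment, 15 min room-temperature fixation | Controls: Ellipticine 6 µM positive control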
Statin myotox sup: suppressors of simvastatin-induced myotoxicity in C2C12 myotubes. rescue of ATP level, % at 7.49 µM. ATP luminescence, 48 h; scaled: DMSO 0, geranylgeraniol control 100. 330,000 compounds, 0.78% hits. AID 602340;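 active = mean ATP rescue above about 67%, or every replicate alone reaching that limit, limit read from the data, passing the limit was not always enough; inconclusive = no clear call, values can overlap the other calls; inactive = mean under the limit and some replicate under it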;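 also: myotubes were challenged with 10 µM simvastatin during compound exposure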
E-sel inducer: E-selectin induction on HUVECs | P16581 | HUVEC E-selectin immunofluorescence imaging; normalized: neutral wells 0, TNF-alpha wells 100 | activation, % at 7.58 µM | 260,000 compounds, 0.37% hits | AID 686992;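 active = mean E-selectin-positive cell signal at least 10% of the positive control, reached in at least 60% of replicates, without over 20% cell loss; inconclusive = no rule given, readout overlaps actives, possibly toxicity-flagged; inactive = the rest, including those meeting only one limit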
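System: HUVEC / Compound: single concentration / Signal: immunofluorescence imaging / Read-out: percent E-selectin-positive cells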
PglD inh: blocks C. jejuni PglD acetyltransferase activity | purified PglD enzyme, DTNB colorimetric CoA detection | inhibition, % at 12.5 µM | 360,000 compounds, 0.098% hits; in the data active = inhibition above about 16%, passing the limit was not always enough; inconclusive = no clear call, values can overlap the other calls
DENV2 CPE: inhibitors of DENV2 cytopathic effect; CPE inhibition, % at 9.99 µM; AID 651640; DENV2-infected cells, cytopathic effect rescue, plate reader; 350,000 compounds, 1.7% hits; in the data active = CPE inhibition above about 20%, passing the limit was not always enough; inconclusive = no clear call, values can overlap the other calls; tested in BHK-21 cells;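 also: 0% = median of neutral control wells and 100% = median of positive control wells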
FGF22 binding: shifts melting point of recombinant human FGF22; recombinant FGF22 thermal shift, SYPRO orange fluorescence; percent of sucrose octasulfate shift, DMSO zero; activity (Tm shift, normalised), % at 9.99 µM; 340,000 compounds, 1.5% hits;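 active = mean Tm shift, scaled 0 neutral to 100 positive control, at about 1.3% or above, every replicate too, limit read from the data; inconclusive = no clear call, values can overlap the other calls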
An asterisk follows results filed as active; ? = inconclusive; · = not tested or not shown.

SMILES	Xi reactivation	Statin myotox sup	E-sel inducer	PglD inh	DENV2 CPE	FGF22 binding
CN1CCN(C(=O)CCN2C(=O)S/C(=C/c3ccc(Cl)cc3)C2=O)CC1	0	·	·	·	12	43*
CC[C@@]12C(=O)N(c3cccc(Cl)c3)C(=O)N1[C@H](c1ccc(Br)cc1)[C@@H]1C(=O)N(C(C)(C)C)C(=O)[C@@H]12	0	-9	0	-2	0	0
CC=Cc1ccc2n(c1=O)C[C@@H]1[C@@H](CO)[C@H](C(=O)NCCC)[C@H]2N1CC1CCCC1 (mixture of isomers)	1	-15	0	-3	-4	0
Cc1ccccc1-n1c(=S)[nH]c2nc3c(cc2c1=O)CCCC3	0	·	·	·	-5	43*
O=C(Nc1ccc(S(=O)(=O)N2CCCC2)cc1)c1ccc([N+](=O)[O-])o1	·	31	·	-2	·	·
N#C[C@H]1[C@@H](c2ccc(C#CC3CCCC3)cc2)[C@H](CO)N1S(=O)(=O)c1ccccc1	0	-31	-1	1	21*	0
Cc1cc(=O)oc2c(CN3CCCC3)c(O)c(Cl)cc12	0	6	0	-2	-5	0
CCN1C[C@@H]2[C@@H]3C(=O)N(Cc4ccccc4)C(=O)[C@@H]3[C@](CC)(C1=O)N2C(=O)c1ccc(Br)cc1	0	-11	0	5	-4	0
CC12CCC3c4ccc(OCCCO)c([N+](=O)[O-])c4CCC3C1CCC2=O (stereo not given)	0	·	0	·	43*	-1
CC=Cc1ccc2n(c1=O)C[C@@H]1[C@@H](CO)[C@H](C(=O)NCCC)[C@H]2N1C(=O)c1ccccc1 (mixture of isomers)	2	3	0	-1	1	0
C[C@H](CO)N1C[C@H](C)[C@H](CN(C)Cc2ccc(C(=O)Nc3ccccc3N)cc2)Oc2c(NC(=O)Nc3ccc(F)cc3)cccc2C1=O	-1	·	-15	·	36*	0
COCC(=O)Nc1ccc2c(c1)C(=O)N(C)C[C@H](OC)[C@H](C)CN(C(=O)CC1CC1)[C@H](C)CO2	0	5	0	3	42*	0
CC(C)C(=O)Nc1ccc2c(c1)C(=O)N(C)[C@H]1CC[C@H](CC(=O)Nc3ccccc3F)O[C@@H]1CO2	0	24	0	3	78*	0
C[C@@H]1CN([C@@H](C)CO)C(=O)c2cc(-c3cncnc3)cnc2O[C@H]1CN(C)C(=O)Nc1ccc2c(c1)OCO2	0	4	0	1	47*	0
C[C@@H]1CN([C@@H](C)CO)C(=O)c2cc(C#CC3CCCC3)cnc2O[C@@H]1CN(C)S(=O)(=O)c1cccc(F)c1	0	-34	1	1	15	0
COc1ccccc1NC(=O)C(Sc1ccccc1)c1ccccc1 (stereo not given)	1	·	6	·	·	·
Nc1ncnc2c1ncn2C1O[C@H](CO)[C@@H](O)[C@@H]1O (stereo not given in full)	0	-11	2	1	13	0
O=C(O)CCCC(=O)Nc1ccccc1Br	·	71*	·	-1	·	·
CCOC(=O)C1CCCN(C(=O)c2c(-c3ccccc3)noc2C)CC1 (stereo not given)	0	1	0	2	-2	0
C/C=C/c1ccc2c(c1)O[C@@H](CN(C)C(=O)Nc1ccccc1)[C@H](C)CN([C@H](C)CO)S2(=O)=O	0	-9	1	-1	28*	1
CO[C@@H]1CN(C)C(=O)c2cc(NC(=O)c3ccc4c(c3)OCO4)ccc2OC[C@@H](C)N(CC2CC2)C[C@H]1C	0	-4	0	7	0	0
CC(C)OCC(O)CN (stereo not given)	·	97*	·	-2	·	·
O=C(C[C@H]1C[C@H]2c3cc(NC(=O)CC4CC4)ccc3O[C@H]2[C@H](CO)O1)NCC1CC1	0	0	0	-8	?	0
O=C(Nc1ccc2c(c1)[C@H]1C[C@H](CC(=O)N3CCOCC3)O[C@@H](CO)[C@H]1O2)Nc1ccccc1F	0	11	0	4	0	-1
CCC(=O)N1C[C@@H](C)[C@@H](OC)CN(C)C(=O)c2cc(NC(=O)c3cnccn3)ccc2OC[C@H]1C	0	-7	0	·	·	·
C[C@H](CO)N1C[C@H](C)[C@H](CN(C)Cc2ccc(Oc3ccccc3)cc2)Oc2c(NC(=O)C3CCOCC3)cccc2C1=O	0	8	168*	8	2	-1
O=C(NNC(=S)Nc1ccccc1)C1CC1	·	-4	·	6	·	·
CCC(CC)NC(=O)Nc1ccc(F)c(Cl)c1	0	·	27*	·	-4	0
